Experimental data: ChEMBL document CHEMBL1153411, “Comparing anti-HIV, antibacterial, antifungal, micellar, and cytotoxic properties of tricarboxylato dendritic amphiphiles” (Bioorg Med Chem, 2009)
Values after ≈ are worked out from the molar mass of the structure shown.

How the values were obtained:
[1] = Critical micelle concentration in aqueous potassium hydroxide by conductivity measurement; format: physicochemical; conditions: buffer
Summary of the method: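 Measured in potassium hydroxide solutions at high pH so that only the trianion is present. Solutions stirred during conductivity measurement. CMC taken by least-squares fits of the linear portions of conductivity-versus-concentration plots on either side of the break.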

[2] = Critical micelle concentration in aqueous triethanalamine using drop shape analysis by surface tension measurement; format: physicochemical; conditions: buffer
Summary of the method: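 Surface tension from pendent drops on an 18-gauge needle in triethanolamine/water 0.9% (wt/vol), with solution pH 8.0–9.5. Drop kept in a cuvette holding aqueous triethanolamine to maintain humidity, and camera magnification calibrated from needle tip width. CMC from the break in surface tension versus log concentration.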

[3] = system: Human immunodeficiency virus 1; assay: Antiviral activity against HIV1 3B with X4 trophism infected in human HeLa cells after 2 hrs by beta-galactosidase reporter gene assay; format: functional, organism-based; conditions: Human immunodeficiency virus 1, 3B
Summary of the method: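 CD4+, LTR-driven β-galactosidase HeLa cells exposed 2 h to HIV-1 IIIB plus serial compound dilutions. Virus and compound then washed out and cells cultured 48 h in RPMI 1640/10% FBS at 37 °C, 5% CO2. Lysate β-galactosidase measured by chemiluminescence, with virus-only wells as 100% infection. EC50 by linear regression; SD ±10%.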

[4] = Cytotoxicity against human epithelial cells by MTT assay; format: cell-based; conditions: Epithelial cell
Summary of the method: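 Same HeLa cells and same conditions as the infection assay, on a separate plate without virus. Viability measured by MTT reduction. EC50 by linear regression; SD ±10%.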

[5] = system: Lactiplantibacillus plantarum; assay: Antibacterial activity against Lactobacillus plantarum; format: functional
Summary of the method: (§1)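 Whole-cell growth-inhibition assays against L. plantarum or C. albicans, compounds added from aqueous triethanolamine stocks. Activity expressed as MIC99, the concentration giving complete inhibition of growth. Error ±1 twofold dilution.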

[6] = system: Neisseria gonorrhoeae; assay: Antibacterial activity against Neisseria gonorrhoeae ATCC 31426 after 4 days by broth microdilution method; format: functional; conditions: ATCC 31426, 96 h
Summary of the method: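 Strain ATCC 31426 from chocolate agar (1% hemoglobin) colonies, grown 4 d in GC broth at 37 °C in an anaerobic jar with CO2 generator. Cells taken up in buffered saline gelatin and allowed to settle 4 h. Broth microdilution over 6.25 mg/mL down to 0.55 µg/mL. Plates incubated 4 d at 37 °C, in triplicate. MIC is the lowest concentration giving prominent visible decrease in turbidity; ±1 twofold dilution.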

[7] = system: Candida albicans; assay: Antifungal activity against Candida albicans; format: functional; summary of the method: as §1
[8] = Safety ratio of critical micelle concentration in aqueous triethanalamine at pH 7.4 to MIC99 for Candida albicans; format: toxicity; conditions: aqueous triethanolamine
[9] = Safety ratio of critical micelle concentration in aqueous potassium hydroxide to MIC99 for Candida albicans; format: toxicity; conditions: buffer
[10] = Safety index, ratio of EC50 for human epithelial cells to MIC99 for Candida albicans; format: toxicity, cell-based, Epithelial cell
[11] = Critical micelle concentration in aqueous triethanalamine at pH 8.0 to 9.5 by fluorescence spectra measurement; conditions: buffer
[12] = Slope of log critical micelle concentration versus chain length n in aqueous potassium hydroxide by conductivity measurement; conditions: buffer
[13] = Solubility of compound in phosphate buffer at pH 7.2; format: physicochemical
[14] = Ratio of EC50 for human HeLa cells to EC50 for HIV1 3B infected in human HeLa cells
[15] = Critical micelle concentration in aqueous triethanalamine at pH 6.4 by fluorescence spectra measurement; format: physicochemical
Summary of the method: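 Measured in triethanolamine/water 0.9% (wt/vol) with pH adjusted to 7.4 or 6.4, using pyrene as micelle probe. Mixtures shaken at least 24 h. Excitation 334 nm, bandpasses 5/2.5 nm. CMC from emission intensities of the I1 (373 nm) and I3 (384 nm) peaks.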

[16] = Solubility of compound in triethanolamine solution; format: physicochemical

CCCCCCCCCCCCCCCCCCCC(=O)NC(CCC(=O)O)(CCC(=O)O)CCC(=O)O
CMC [1]: 34 µM
CMC [2]: 3000 µM
EC50 [3]: 170 µM
EC50 [4]: 340 µM
MIC99 [5]: 520 µM (≈ 282 µg/mL)
MIC99 [6]: 130 µM (≈ 70.4 µg/mL)
MIC99 [7]: 16 µM (≈ 8.67 µg/mL)
selectivity ratio [8]: 10
Ratio [9]: 2
selectivity ratio [10]: 21
CMC [11]: 3200 µM
slope of logCMC vs n [12]: -0.175

CCCCCCCCCCCCCCCC(=O)NC(CCC(=O)O)(CCC(=O)O)CCC(=O)O
solubility [13]: 6900 µM (≈ 3350 µg/mL)
CMC [1]: 1500 µM
CMC [2]: 17000 µM
EC50 [3]: 230 µM
EC50 [4]: 940 µM
Ratio EC50 [14]: 4
MIC99 [5]: 570 µM (≈ 277 µg/mL)
MIC99 [6]: 12000 µM (≈ 5830 µg/mL)
MIC99 [7]: 290 µM (≈ 141 µg/mL)
CMC [11]: 18000 µM
slope of logCMC vs n [12]: -0.175

CCCCCCCCCCCCCCCCCCNC(=O)NC(CCC(=O)O)(CCC(=O)O)CCC(=O)O
CMC [1]: 330 µM
CMC [2]: 2200 µM
EC50 [3]: 240 µM
EC50 [4]: 280 µM
Ratio EC50 [14]: 1.2
MIC99 [5]: 1400 µM (≈ 760 µg/mL)
MIC99 [6]: 130 µM (≈ 70.6 µg/mL)
MIC99 [7]: 1400 µM (≈ 760 µg/mL)
CMC [11]: 2300 µM
slope of logCMC vs n [12]: -0.3

CCCCCCCCCCCCCC(=O)NC(CCC(=O)O)(CCC(=O)O)CCC(=O)O
CMC [1]: 3500 µM
EC50 [3]: 740 µM
EC50 [4]: 300 µM
MIC99 [5]: 610 µM (≈ 279 µg/mL)
MIC99 [6]: 12000 µM (≈ 5490 µg/mL)
MIC99 [7]: 610 µM (≈ 279 µg/mL)
slope of logCMC vs n [12]: -0.175

CCCCCCCCCCCCCCCCCCCCOC(=O)NC(CCC(=O)O)(CCC(=O)O)CCC(=O)O
CMC [2]: 500 µM
EC50 [3]: 130 µM
EC50 [4]: 280 µM
Ratio EC50 [14]: 2.2
MIC99 [5]: 1400 µM (≈ 801 µg/mL)
MIC99 [6]: 120 µM (≈ 68.6 µg/mL)
MIC99 [7]: 1400 µM (≈ 801 µg/mL)
CMC [11]: 800 µM

CCCCCCCCCCCCCCNC(=O)NC(CCC(=O)O)(CCC(=O)O)CCC(=O)O
CMC [1]: 8400 µM
EC50 [3]: 270 µM
Ratio EC50 [14]: 1.1
MIC99 [5]: 6400 µM (≈ 3110 µg/mL)
MIC99 [6]: 12000 µM (≈ 5840 µg/mL)
MIC99 [7]: 1600 µM (≈ 779 µg/mL)
slope of logCMC vs n [12]: -0.3

CCCCCCCCCCCCCCCCOC(=O)NC(CCC(=O)O)(CCC(=O)O)CCC(=O)O
CMC [2]: 6800 µM
EC50 [3]: 170 µM
EC50 [4]: 440 µM
Ratio EC50 [14]: 2.6
MIC99 [5]: 6000 µM (≈ 3090 µg/mL)
MIC99 [6]: 280 µM (≈ 144 µg/mL)
MIC99 [7]: 47 µM (≈ 24.2 µg/mL)
CMC [11]: 6400 µM

CCCCCCCCCCCCCCCCNC(=O)NC(CCC(=O)O)(CCC(=O)O)CCC(=O)O
CMC [1]: 2300 µM
CMC [15]: 480 µM
CMC [2]: 4900 µM
EC50 [3]: 180 µM
EC50 [4]: 350 µM
Ratio EC50 [14]: 1.9
MIC99 [5]: 6000 µM (≈ 3090 µg/mL)
MIC99 [6]: 2800 µM (≈ 1440 µg/mL)
MIC99 [7]: 47 µM (≈ 24.2 µg/mL)
selectivity ratio [8]: 83
Ratio [9]: 49
selectivity ratio [10]: 7
CMC [11]: 7100 µM
slope of logCMC vs n [12]: -0.3

CCCCCCCCCCCCCCCCCCCCCCOC(=O)NC(CCC(=O)O)(CCC(=O)O)CCC(=O)O
CMC [2]: 320 µM
EC50 [3]: 110 µM
EC50 [4]: 360 µM
Ratio EC50 [14]: 3.3
MIC99 [5]: 1300 µM (≈ 780 µg/mL)
MIC99 [6]: 120 µM (≈ 72 µg/mL)
MIC99 [7]: 1300 µM (≈ 780 µg/mL)
CMC [11]: 330 µM

CCCCCCCCCCCCCCCCCCOC(=O)NC(CCC(=O)O)(CCC(=O)O)CCC(=O)O
CMC [2]: 2800 µM
EC50 [3]: 130 µM
EC50 [4]: 350 µM
Ratio EC50 [14]: 2.7
MIC99 [5]: 1400 µM (≈ 761 µg/mL)
MIC99 [6]: 65 µM (≈ 35.3 µg/mL)
MIC99 [7]: 180 µM (≈ 97.9 µg/mL)
CMC [11]: 2700 µM

CCCCCCCCCCCCCCCCCCCCNC(=O)NC(CCC(=O)O)(CCC(=O)O)CCC(=O)O
CMC [1]: 120 µM
CMC [2]: 1400 µM
EC50 [3]: 130 µM
EC50 [4]: 210 µM
Ratio EC50 [14]: 1.6
MIC99 [5]: 1400 µM (≈ 799 µg/mL)
MIC99 [6]: 120 µM (≈ 68.5 µg/mL)
MIC99 [7]: 2800 µM (≈ 1600 µg/mL)
CMC [11]: 1300 µM
slope of logCMC vs n [12]: -0.3

CCCCCCCCCCCCCCCCCC(=O)NC(CCC(=O)O)(CCC(=O)O)CCC(=O)O
CMC [1]: 71 µM
CMC [2]: 11000 µM
MIC99 [5]: 540 µM (≈ 277 µg/mL)
MIC99 [6]: 2700 µM (≈ 1390 µg/mL)
MIC99 [7]: 280 µM (≈ 144 µg/mL)
CMC [11]: 11000 µM
slope of logCMC vs n [12]: -0.175

CCCCCCCCCCCCCCOC(=O)NC(CCC(=O)O)(CCC(=O)O)CCC(=O)O
EC50 [3]: 370 µM
EC50 [4]: 620 µM
Ratio EC50 [14]: 1.7
MIC99 [5]: 6400 µM (≈ 3120 µg/mL)
MIC99 [6]: 580 µM (≈ 283 µg/mL)
MIC99 [7]: 1600 µM (≈ 780 µg/mL)

CCCCCCCCCCCCCCCCCCCCCCNC(=O)NC(CCC(=O)O)(CCC(=O)O)CCC(=O)O
CMC [1]: 40 µM
CMC [2]: 340 µM
EC50 [3]: 120 µM
EC50 [4]: 260 µM
Ratio EC50 [14]: 2.2
MIC99 [5]: 940 µM (≈ 563 µg/mL)
MIC99 [6]: 120 µM (≈ 71.9 µg/mL)
MIC99 [7]: 2700 µM (≈ 1620 µg/mL)
CMC [11]: 400 µM
slope of logCMC vs n [12]: -0.3

CCCCCCCCCCCCCCCCCCCCCC(=O)NC(CCC(=O)O)(CCC(=O)O)CCC(=O)O
solubility [16]: > 22000 µM
solubility [13]: 79 µM (≈ 45 µg/mL)
CMC [1]: 13 µM
CMC [15]: 150 µM
CMC [2]: 2000 µM
EC50 [3]: 130 µM
EC50 [4]: 250 µM
MIC99 [5]: 490 µM (≈ 279 µg/mL)
MIC99 [6]: 120 µM (≈ 68.4 µg/mL)
MIC99 [7]: 7.7 µM (≈ 4.39 µg/mL)
selectivity ratio [8]: 52
Ratio [9]: 1.7
selectivity ratio [10]: 32
CMC [11]: 1500 µM
slope of logCMC vs n [12]: -0.175
